Data as given in paper PMC10685803 (RSC Chemical Biology, 2023).
≈ marks a conversion by molar mass, not a printed value.

T1: DHBDAXX (residues 55-144 hDAXX) (Homo sapiens, UniProt Q9UER7)
T1 sequence (Q9UER7 55-144): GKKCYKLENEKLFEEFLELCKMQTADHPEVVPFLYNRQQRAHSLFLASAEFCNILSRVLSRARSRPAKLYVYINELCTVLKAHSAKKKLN

B1: DAXX Helical Bundle domain (DHB_(DAXX), residues 55-144 hDAXX) (domain or fragment, human, UniProt Q9UER7 55-144, looked up)
chain: T1 sequence (Q9UER7 55-144)
B2: DAXX Interacting Domain of ATRX (DID_(ATRX), residues 1190-1325 hATRX) (domain or fragment, human, UniProt P46100 1190-1325, looked up)
chain: RTSTKRKQADITSSSSSDIEDDDQNSIGEGSSDEQKIKPVTENLVLSSHTGFCQSSGDEALSKSVPVTVDDDDDDNDPENRIAKKMLLEEIKANLSSDEDGSSDDEPEEGKKRTGKQNEENPGDEEAKNQVNSESD
B3: DIDATRX: DAXX Interacting Domain of ATRX, residues 1190–1325 hATRX, recombinant (protein)
chain: B2 chain
modifications: left off: His6, N-terminal, state not stated

Key:
[1] = Solubility limit of stitched peptides; type: physicochemical; conditions: peptides synthesized with an N-terminal FAM moiety; method not described
HCT116 cells = test: Lactate dehydrogenase; type: cell-based; conditions: chloroalkane versions, 2% serum, 4 and 24 h
Method in brief: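 HCT116 cells were seeded at 5000 per well in DMEM/10% FCS for 24 h, then switched to medium with 2% FCS. They were given titrated peptide (up to 50 μM; 1% v/v DMSO final) for 4 or 24 h, with 1% DMSO-only controls. Released LDH was measured by colorimetric kit and normalised to 0.1% Triton X-100 lysis. Mean of three independent measurements ± 1 SD.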

[2] = biological target: T1, DHBDAXX (residues 55-144 hDAXX); test: Fluorescence polarisation saturation binding of FAM-labelled peptide to DHBDAXX; conditions: fluorescence anisotropy Kd
[3] = biological target: B1; test: ITC
[4] = biological target: B2; test: fluorescence polarisation
[5] = biological target: B2; test: ITC
[6] = biological target: T1, DHBDAXX (residues 55-144 hDAXX); conditions: read-out: Kd (competitive binding affinity); competitive displacement of FAM-SPEP7 from DHBDAXX
[7] = biological target: T1, DHBDAXX (residues 55-144 hDAXX); test: Isothermal titration calorimetry; type: binding; conditions: ITC, 25 °C, ATRX fragments (Table 1), no unit in table

## CC[C@H](C)[C@@H]1NC(=O)[C@H](CCC(=O)O)NC(=O)[C@H](C)NC(=O)[C@H](CC(C)C)NC(=O)[C@H](CC(C)C)NC(=O)C2(CCCC=CCCCCCC[C@@](C)(C(=O)N[C@@H](CC(N)=O)C(=O)N[C@@H](CC(C)C)C(=O)N[C@@H](CO)C(N)=O)NC(=O)[C@H](CCCCN)NC1=O)CCCC=CCCC[C@](C)(NC(=O)[C@H](CCCNC(=N)N)NC(=O)[C@H](CC(N)=O)NC(=O)[C@H](CCC(=O)O)NC(=O)[C@@H]1CCCN1C(=O)[C@H](CC(=O)O)NC(=O)[C@H](CC(N)=O)NC(=O)[C@@H](N)CC(=O)O)C(=O)N[C@@H](C)C(=O)N[C@@H](CCCCN)C(=O)N[C@@H](CCCCN)C(=O)N2 (some centres unmarked) [STPEP2]
[1]
  solubility limit: 11 µM (≈ 28.9 µg/mL)
HCT116 cells
  cellular toxicity (LDH release): no significant cellular toxicity

## CC[C@H](C)[C@@H]1NC(=O)[C@H](CCC(=O)O)NC(=O)[C@H](C)NC(=O)[C@H](CC(C)C)NC(=O)[C@H](CC(C)C)NC(=O)[C@H](C)NC(=O)C2(CCCC=CCCCCCC[C@@](C)(C(=O)N[C@@H](C)C(=O)N[C@@H](CC(N)=O)C(=O)N[C@@H](CC(C)C)C(=O)N[C@@H](CO)C(N)=O)NC1=O)CCCC=CCCC[C@](C)(NC(=O)[C@H](CC(N)=O)NC(=O)[C@H](CCC(=O)O)NC(=O)[C@@H]1CCCN1C(=O)[C@@H](N)CC(N)=O)C(=O)N[C@@H]([C@@H](C)CC)C(=O)N[C@@H](C)C(=O)N[C@@H](CCCCN)C(=O)N2 (some centres unmarked) [STPEP7]
[1]
  solubility limit: 49 µM (≈ 110 µg/mL)
HCT116 cells
  cellular toxicity (LDH release): no significant cellular toxicity
[2]
  fold decrease in binding compared to FAM-SPEP7: ~7 fold

## DDNDPENRIAKKMLLEEIKANLSSDEDG (peptide, UniProt P46100 1263-1290, looked up) [ATRX (1263–1290) peptide]
[3]
  dH: -13.4 kcal/mol

## NDPENRIAKKMLLEEIKANLSSDEDG (peptide, UniProt P46100 1265-1290, looked up) [ATRX (1265–1290) peptide]
[3]
  dH: -13.3 kcal/mol

## PENRIAKKMLLEEIKANLSSDEDG (peptide, UniProt P46100 1267-1290, looked up) [ATRX (1267–1290) peptide]
[3]
  dH: -11.9 kcal/mol

## PENRIAKKMLLEEIKANL (peptide, UniProt P46100 1267-1284, looked up) [ATRX (1267–1284) peptide]
[3]
  dH: -9.3 kcal/mol

## DNDPENRIAKKMLLEEIKANLS (peptide, UniProt P46100 1264-1285, looked up) [PEP_(ATRX), peptide fragment of ATRX (1264–1285)]
[3]
  dH: -13.3 kcal/mol

## B1
[4]
  Kd: 193 nM
[5]
  Kd: 80 nM

## B2
[3]
  dH: -11.7 kcal/mol

## PVTVDDDDDDNDPENRIAKKMLLEEIKANLSSDED (peptide, UniProt P46100 1255-1289, looked up) [ATRX (1255–1289) peptide]
[3]
  dH: -12.2 kcal/mol

## PVTVDDDDDDNDPENRIAKKMLLEEIKANL (peptide, UniProt P46100 1255-1284, looked up) [ATRX (1255–1284) peptide]
[3]
  dH: -10.6 kcal/mol

## DDDDNDPENRIAKKMLLEEIKANLSSDEDG (peptide, UniProt P46100 1261-1290, looked up) [ATRX (1261–1290) peptide]
[3]
  dH: -13.8 kcal/mol

## B3
[6]
  Kd: 193 nM
[7]
  ΔG: −9.69
  −TΔS: 2.06
[7]; error in parentheses
  ΔH: −11.7 (0.10)
